Measured values as given in ChEMBL document CHEMBL4680253, “Hybrids of MEK inhibitor and NO donor as multitarget antitumor drugs” (Eur J Med Chem, 2020).
Calls of active or inactive are those of the source. No cut-off for these calls is given here.

How the values were obtained:
HCT-116 = assay: Antiproliferative activity against human HCT116 cells harboring KRAS G13D mutant assessed as inhibition of cell viability after 96 hrs by Celltiter-Glo assay; type: functional, cell-based; conditions: HCT-116, 96 h
MDA-MB-231 [1] = assay: Antiproliferative activity against human MDA-MB-231 cells harboring KRAS G13D/BRAF G464V mutant assessed as inhibition of cell viability after 96 hrs by Celltiter-Glo assay; type: functional, cell-based; conditions: MDA-MB-231, 96 h
MDA-MB-231 [2] = assay: Induction of apoptosis in human MDA-MB-231 cells assessed as necrotic cells at 1 uM incubated for 24 hrs by AnnexinV-FITC and propidium iodide staining based flow cytometry (reference value: 1.084%); type: functional
[3] = Prodrug release in human HCT-116 cells assessed as increase in intracellular NO level at 100 uM measured after 2 hr by DAF-FM DA reagent based laser confocal scanning microscopy; conditions: hct-116, 2 h
[4] = biological target: T1, Dual specificity mitogen-activated protein kinase kinase; MEK1/2 (Homo sapiens) (UniProt P36507+Q02750); assay: Inhibition of MEK in human MDA-MB-231 cells assessed as reduction in ERK phosphorylation at 1 uM incubated for <=1 hr by Western blot analysis; type: cell-based; conditions: time hrs <=1
Procedure, shortened: (§1)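 MDA-MB-231 in RPMI-1640 with 10% FBS. Dose series at 1, 3 and 10 µM for 2 h or 24 h; time course at 1 µM or 10 µM over several time points. RIPA lysates with protease/phosphatase inhibitors, equal protein on 4-20% SDS-PAGE, PVDF transfer, 5% milk block. Probed overnight at 4 °C for pMEK, MEK, pERK and ERK, then HRP secondary.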

[5] = biological target: T1, Dual specificity mitogen-activated protein kinase kinase; MEK1/2 (Homo sapiens); assay: Inhibition of MEK in human MDA-MB-231 cells assessed as reduction in ERK phosphorylation incubated for 2 hrs by Western blot analysis; type: cell-based; conditions: dose 0.1-10 µM
[6] = biological target: T1, Dual specificity mitogen-activated protein kinase kinase; MEK1/2 (Homo sapiens); assay: Inhibition of MEK in human MDA-MB-231 cells assessed as reduction in MEK phosphorylation at 1 uM by Western blot analysis; type: cell-based; conditions: time 1-6 hrs, TDE = time-dependent effect; procedure, shortened: as §1
Vero = assay: Cytotoxicity against African green monkey Vero cells assessed as reduction in cell viability after 96 hrs by Celltiter-Glo assay; type: cell-based; conditions: Chlorocebus sabaeus
Procedure, shortened: (§2)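 Cells kept at 37 °C in humidified 5% CO2 with 10% FBS; Vero in DMEM, HL7702 in RPMI-1640. Compounds added to plated cells and incubated 96 h at 37 °C. Viability read by CellTiter-Glo reagent added directly to the wells. IC50 fitted from the readings.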

MDA-MB-231 [7] = assay: Induction of apoptosis in human MDA-MB-231 cells assessed as late apoptotic cells at 1 uM incubated for 24 hrs by AnnexinV-FITC and propidium iodide staining based flow cytometry (reference value: 3.54%); type: functional
[8] = biological target: T1, Dual specificity mitogen-activated protein kinase kinase; MEK1/2 (Homo sapiens); assay: Inhibition of MEK in human MDA-MB-231 cells assessed as reduction in ERK phosphorylation at 1 uM by Western blot analysis; type: cell-based; conditions: time 1-6 hrs, TDE = time-dependent effect; procedure, shortened: as §1
MDA-MB-231 [9] = assay: Induction of apoptosis in human MDA-MB-231 cells assessed as viable cells at 10 uM incubated for 24 hrs by AnnexinV-FITC and propidium iodide staining based flow cytometry (reference value: 90.962%); type: functional; conditions: read-out: Activity
MDA-MB-231 [10] = assay: Induction of apoptosis in human MDA-MB-231 cells assessed as early apoptotic cells at 1 uM incubated for 24 hrs by AnnexinV-FITC and propidium iodide staining based flow cytometry (reference value: 4.4%); type: functional
MDA-MB-231 [11] = assay: Induction of apoptosis in human MDA-MB-231 cells assessed as viable cells at 1 uM incubated for 24 hrs by AnnexinV-FITC and propidium iodide staining based flow cytometry (reference value: 90.962%); type: functional; conditions: read-out: Activity
[12] = biological target: T1, Dual specificity mitogen-activated protein kinase kinase; MEK1/2 (Homo sapiens); assay: Inhibition of MEK in human MDA-MB-231 cells assessed as reduction in MEK phosphorylation at 1 to 10 uM incubated for 2 hrs by Western blot analysis; type: cell-based; conditions: dose 1-10 µM; procedure, shortened: as §1
[13] = biological target: T1, Dual specificity mitogen-activated protein kinase kinase; MEK1/2 (Homo sapiens); assay: Inhibition of MEK in human MDA-MB-231 cells assessed as reduction in MEK phosphorylation incubated for 2 hrs by Western blot analysis; type: cell-based; conditions: dose 0.1-10 µM
MDA-MB-231 [14] = assay: Induction of apoptosis in human MDA-MB-231 cells assessed as early apoptotic cells at 10 uM incubated for 24 hrs by AnnexinV-FITC and propidium iodide staining based flow cytometry (reference value: 4.4%); type: functional
MDA-MB-231 [15] = assay: Induction of apoptosis in human MDA-MB-231 cells assessed as late apoptotic cells at 10 uM incubated for 24 hrs by AnnexinV-FITC and propidium iodide staining based flow cytometry (reference value: 3.54%); type: functional
[16] = biological target: T1, Dual specificity mitogen-activated protein kinase kinase; MEK1/2 (Homo sapiens); assay: Inhibition of MEK in human MDA-MB-231 cells assessed as reduction in ERK phosphorylation at 1 to 10 uM incubated for 2 hrs by Western blot analysis; type: cell-based; conditions: dose 1-10 µM; procedure, shortened: as §1
A549 = assay: Antiproliferative activity against human A549 cells harboring KRAS G12S mutant assessed as inhibition of cell viability after 96 hrs by Celltiter-Glo assay; type: functional, cell-based; conditions: A549, 96 h
[17] = biological target: T1, Dual specificity mitogen-activated protein kinase kinase; MEK1/2 (Homo sapiens); assay: Inhibition of MEK in human MDA-MB-231 cells assessed as reduction in MEK phosphorylation at 1 uM incubated for <=1 hr by Western blot analysis; type: cell-based; conditions: time hrs <=1; procedure, shortened: as §1
L02 = assay: Cytotoxicity against human HL7702 cells assessed as reduction in cell viability after 96 hrs by Celltiter-Glo assay; type: cell-based; conditions: L02, 96 h; procedure, shortened: as §2
MDA-MB-231 [18] = assay: Induction of apoptosis in human MDA-MB-231 cells assessed as necrotic cells at 10 uM incubated for 24 hrs by AnnexinV-FITC and propidium iodide staining based flow cytometry (reference value: 1.084%); type: functional
[19] = biological target: T1, Dual specificity mitogen-activated protein kinase kinase; MEK1/2 (Homo sapiens); assay: Inhibition of MEK in human A549 cells assessed as reduction in ERK phosphorylation at 1 uM incubated for 2 hrs by Western blot analysis; type: cell-based
Procedure, shortened: (§3)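 A549 cells in RPMI-1640 with 10% FBS, treated 2 h. Cells lysed in RIPA with protease/phosphatase inhibitors on ice for 20 min. Equal protein run on 4-20% SDS-PAGE and blotted to PVDF. Membranes blocked in 5% milk, then probed overnight at 4 °C with rabbit mAbs to pMEK, MEK, pERK and ERK, followed by HRP secondary. GAPDH used as loading control.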

[20] = biological target: T1, Dual specificity mitogen-activated protein kinase kinase; MEK1/2 (Homo sapiens); assay: Inhibition of MEK in human A549 cells assessed as reduction in MEK phosphorylation at 10 uM incubated for 2 hrs by Western blot analysis; type: cell-based; procedure, shortened: as §3
[21] = Antiproliferative activity against human A375 cells harboring BRAF V600E mutant assessed as inhibition of cell viability after 96 hrs by Celltiter-Glo assay; type: functional, cell-based, A375/R; conditions: A-375, 96 h
HL-60 = assay: Antiproliferative activity against human HL60 cells harboring NRAS […] mutant assessed as inhibition of cell viability after 96 hrs by Celltiter-Glo assay; type: functional, cell-based; conditions: HL-60, 96 h
[22] = biological target: T1, Dual specificity mitogen-activated protein kinase kinase; MEK1/2 (Homo sapiens); assay: Inhibition of MEK in human A549 cells assessed as reduction in ERK phosphorylation by Western blot analysis; type: cell-based; conditions: TDE = time-dependent effect; procedure, shortened: as §3
[23] = biological target: T1, Dual specificity mitogen-activated protein kinase kinase; MEK1/2 (Homo sapiens); assay: Inhibition of MEK in human MDA-MB-231 cells assessed as reduction in ERK phosphorylation at 10 uM incubated for 4 hrs by Western blot analysis; type: cell-based; procedure, shortened: as §1
[24] = biological target: T1, Dual specificity mitogen-activated protein kinase kinase; MEK1/2 (Homo sapiens); assay: Inhibition of MEK in human MDA-MB-231 cells assessed as reduction in MEK phosphorylation at 1 to 10 uM incubated for 24 hrs by Western blot analysis; type: cell-based; conditions: dose 1-10 µM; procedure, shortened: as §1
[25] = biological target: T1, Dual specificity mitogen-activated protein kinase kinase; MEK1/2 (Homo sapiens); assay: Inhibition of MEK in human A549 cells assessed as reduction in ERK phosphorylation incubated for 2 hrs by Western blot analysis; type: cell-based; conditions: dose 1-10 µM; procedure, shortened: as §3
[26] = biological target: T1, Dual specificity mitogen-activated protein kinase kinase; MEK1/2 (Homo sapiens); assay: Inhibition of MEK in human A549 cells assessed as reduction in MEK phosphorylation by Western blot analysis; type: cell-based; conditions: TDE = time-dependent effect; procedure, shortened: as §3
[27] = biological target: T1, Dual specificity mitogen-activated protein kinase kinase; MEK1/2 (Homo sapiens); assay: Inhibition of MEK in human A549 cells assessed as reduction in MEK phosphorylation incubated for 2 hrs by Western blot analysis; type: cell-based; conditions: dose 1-10 µM; procedure, shortened: as §3
[28] = biological target: T1, Dual specificity mitogen-activated protein kinase kinase; MEK1/2 (Homo sapiens); assay: Inhibition of MEK in human MDA-MB-231 cells assessed as reduction in MEK phosphorylation at 10 uM incubated for 4 hrs by Western blot analysis; type: cell-based; procedure, shortened: as §1
[29] = biological target: T1, Dual specificity mitogen-activated protein kinase kinase; MEK1/2 (Homo sapiens); assay: Inhibition of MEK in human MDA-MB-231 cells assessed as reduction in MEK phosphorylation at 10 uM incubated for 2 hrs by Western blot analysis; type: cell-based; procedure, shortened: as §1
[30] = biological target: T1, Dual specificity mitogen-activated protein kinase kinase; MEK1/2 (Homo sapiens); assay: Inhibition of MEK in human MDA-MB-231 cells assessed as reduction in ERK phosphorylation at 10 uM incubated for 2 hrs by Western blot analysis; type: cell-based; procedure, shortened: as §1
[31] = biological target: T1, Dual specificity mitogen-activated protein kinase kinase; MEK1/2 (Homo sapiens); assay: Inhibition of MEK in human MDA-MB-231 cells assessed as reduction in ERK phosphorylation at 1 to 10 uM incubated for 24 hrs by Western blot analysis; type: cell-based; conditions: dose 1-10 µM; procedure, shortened: as §1

T1 sequence (P36507 whole entry, looked up): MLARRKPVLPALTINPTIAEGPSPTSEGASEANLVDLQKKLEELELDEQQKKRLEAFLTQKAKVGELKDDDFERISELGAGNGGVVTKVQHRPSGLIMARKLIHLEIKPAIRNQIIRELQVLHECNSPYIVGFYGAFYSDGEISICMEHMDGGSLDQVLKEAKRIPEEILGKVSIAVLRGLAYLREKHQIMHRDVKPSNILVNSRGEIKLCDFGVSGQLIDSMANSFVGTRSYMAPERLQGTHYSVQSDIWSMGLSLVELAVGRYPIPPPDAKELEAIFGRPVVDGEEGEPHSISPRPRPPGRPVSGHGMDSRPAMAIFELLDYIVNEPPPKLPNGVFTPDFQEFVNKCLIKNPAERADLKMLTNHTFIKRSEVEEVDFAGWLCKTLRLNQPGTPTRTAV
T1 sequence (Q02750 whole entry, looked up): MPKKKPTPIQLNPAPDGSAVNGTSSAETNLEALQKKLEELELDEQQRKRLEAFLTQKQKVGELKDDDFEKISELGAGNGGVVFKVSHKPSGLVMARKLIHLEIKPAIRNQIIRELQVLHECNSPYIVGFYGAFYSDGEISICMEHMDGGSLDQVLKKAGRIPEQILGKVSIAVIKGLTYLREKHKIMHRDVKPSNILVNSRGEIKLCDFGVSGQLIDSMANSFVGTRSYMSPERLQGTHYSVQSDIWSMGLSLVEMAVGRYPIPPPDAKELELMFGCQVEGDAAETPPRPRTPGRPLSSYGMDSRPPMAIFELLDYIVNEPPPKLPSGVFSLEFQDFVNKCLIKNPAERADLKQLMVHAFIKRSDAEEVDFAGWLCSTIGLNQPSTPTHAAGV

SMILES	IC50 (HCT-116)	IC50 (MDA-MB-231 [1])	Activity (MDA-MB-231 [2])	Drug metabolism [3]	IC50 (Vero)	Activity (MDA-MB-231 [7])	viability at 10 µM (MDA-MB-231 [9])	Activity (MDA-MB-231 [10])	viability at 1 µM (MDA-MB-231 [11])	inhibition [12]	Activity (MDA-MB-231 [14])	Activity (MDA-MB-231 [15])	inhibition [16]	IC50 (A549)	IC50 (L02)	Activity (MDA-MB-231 [18])	inhibition [19]	inhibition [20]	IC50 [21]	IC50 (HL-60)	other results
CNS(=O)(=O)Nc1cccc(Cc2c(C)c3ccc(OCCCOc4no[n+]([O-])c4S(=O)(=O)c4ccccc4)cc3oc2=O)c1F	640 nM	34 nM	8.443%	Metabolite_Detected	21100 nM	7.65%	53.7%	22.6%	61.2%	Active	24.7%	6.87%	Active	1350 nM	5620 nM	14.729%	–	–	–	–	inhibition [4]: Active; inhibition [5]: Dose-dependent effect; inhibition [6]: Tde; inhibition [8]: Tde; inhibition [13]: Dose-dependent effect; inhibition [17]: Active
CNS(=O)(=O)Nc1nccc(Cc2c(C)c3ccc(Oc4ncccn4)cc3oc2=O)c1F [AVUTOMETINIB]	53 nM	170 nM	0.87%	Metabolite_Notdetected	> 50000 nM	1.92%	89.7%	8.45%	88.8%	Active	7.32%	2.37%	Active	1240 nM	17300 nM	0.57%	Active	Active	17 nM	6 nM	–
CNS(=O)(=O)Nc1cccc(Cc2c(C)c3ccc(OCCOc4no[n+]([O-])c4S(=O)(=O)c4ccccc4)cc3oc2=O)c1F	670 nM	93 nM	3.613%	Metabolite_Detected	4340 nM	8.15%	57.2%	20.2%	68%	–	22.9%	5.11%	–	1100 nM	2780 nM	14.737%	Active	Active	330 nM	530 nM	inhibition [22]: Tde; inhibition [23]: 100%; inhibition [24]: Active; inhibition [25]: Dose-dependent effect; inhibition [26]: Tde; inhibition [27]: Dose-dependent effect; inhibition [28]: 100%; inhibition [29]: Active; inhibition [30]: Active; inhibition [31]: Active
